Sampled rows, rich in hits. Any-hit rate of the full collection: about 1.5%.
RAD54 inh: inhibitors of human RAD54 branch migration; inhibition, % at 10.4 µM; Q92698; actives 0.14% (n = 360,000); RAD54 Holliday junction branch migration, FAM/BHQ fluorescence;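 active = mean normalized replicate activity at least 40 and at least half of replicates scoring 40 or more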;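 note: 0% = median of neutral control wells and 100% = median of positive control wells; inhibitors cause a drop in the FAM fluorescence signal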
RAD52 inh: blocks human RAD52 DNA annealing | inhibition, % at 18.7 µM | recombinant RAD52 DNA annealing, FRET fluorescence | P43351 | actives 0.46% (n = 360,000);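 active = every replicate showing at least 50% inhibition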
Target sequence (P43351 whole entry, looked up): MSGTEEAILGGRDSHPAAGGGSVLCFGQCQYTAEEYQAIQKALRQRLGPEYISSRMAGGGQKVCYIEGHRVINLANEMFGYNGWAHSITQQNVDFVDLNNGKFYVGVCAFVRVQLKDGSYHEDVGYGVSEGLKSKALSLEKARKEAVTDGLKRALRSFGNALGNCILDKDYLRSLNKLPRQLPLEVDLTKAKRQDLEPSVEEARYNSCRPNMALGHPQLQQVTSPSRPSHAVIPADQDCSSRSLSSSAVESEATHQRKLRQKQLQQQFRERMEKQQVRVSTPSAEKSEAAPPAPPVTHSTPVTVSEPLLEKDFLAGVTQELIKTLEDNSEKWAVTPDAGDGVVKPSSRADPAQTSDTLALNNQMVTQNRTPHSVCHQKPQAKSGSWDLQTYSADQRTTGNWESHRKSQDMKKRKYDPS
S100A4 MyoIIA: inhibitors of human S100A4 binding to myosin IIA peptide. P26447. S100A4/TAMRA-MyoIIA peptide fluorescence polarization. inhibition, % at 10.7 µM. actives 0.14% (n = 360,000);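 active = mean inhibition of at least 70% across replicates, with every replicate also reaching that level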
Target sequence (P26447 whole entry, looked up): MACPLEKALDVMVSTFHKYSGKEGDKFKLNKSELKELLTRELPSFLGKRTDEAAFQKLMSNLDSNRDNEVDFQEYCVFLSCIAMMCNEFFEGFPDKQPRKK
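Material: S100A4 monomer protein / Buffer or medium: 50 mM HEPES pH 7.2, 10 mM CaCl2, 100 mM KCl / Times: 5 min incubation before reading / Benchmarks: neutral control DMSO, positive control TFP / Reagent: labelled myosin peptide probe, 5 nM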
dFosB act: mouse delta FosB homodimer activation; purified delta FosB, TAMRA-CDK5 oligo fluorescence polarization; percent of positive-control signal above neutral wells; P13346; actives 0.99% (n = 340,000); activation, % at 25 µM;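 active = mean activation above about 17%, with every replicate also reaching it, limit read from the data, passing the limit was not always enough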
AF4-AF9 inh: inhibitors of human MLL-AF4/AF9 interaction; P42568; AlphaScreen, biotin-AF4 peptide binding to FLAG-AF9; inhibition, % at 10 µM; actives 0.47% (n = 350,000); AID 651704;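 active = every replicate reaching a set inhibition limit, whatever the replicate mean, cut at about 25% in these data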;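 note: 0% = plate neutral control median and 100% = total signal loss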
The depositor's hits bear a star; i = inactive; · = not tested or not shown; + = active, no number; ! = a repeat was not active.

SMILES | RAD54 inh | RAD52 inh | S100A4 MyoIIA | dFosB act | AF4-AF9 inh
O=S(=O)(c1cccs1)N1CCCCN2[C@@H](CO)[C@@H](c3ccc(-c4ccccc4)cc3)[C@@H]2C1 | 9 | -14 | -2 | · | 4
COc1ccc2c3c([nH]c2c1)[C@H](CO)N(C(=O)CN(C)C)CC31CCN(Cc2ccccc2Cl)CC1 | · | 33 | 5 | · | 28*
COC(=O)c1cc(=O)n(-c2ccccc2)c(=Nc2ccccc2)s1 | 2 | -5 | -10 | 5 | 28*
CCCC(=O)Nc1ccc2c(c1)C(=O)N(C)[C@H]1CC[C@H](CC(=O)NC3CCCC3)O[C@@H]1CO2 | 7 | -8 | 15 | · | -3
COc1ccccc1/C=C1\SC(=S)N(CCC(=O)Nc2ccc(C(=O)O)c(O)c2)C1=O | · | -12 | 2 | -15 | 26*
COc1cccc(C(=O)Nc2ccc3c(c2)C(=O)N(C)C[C@H](OC)[C@@H](C)CN(C)[C@@H](C)CO3)c1 | 2 | 10 | -6 | · | -1
c1ncc(-c2ccc(C3[C@@H]4CN(Cc5ccc6c(c5)OCO6)C[C@H]3N4)cc2)cn1 (stereo partly specified) | · | 51* | 0 | · | 8
COc1cccc(C(NC(C)=O)c2ccc3cccnc3c2O)c1 (stereo unspecified) | -1 | -9 | 1 | -11 | 26*
N#C[C@@H]1[C@H](c2ccc(C#CC3(O)CCCC3)cc2)[C@@H](CO)N1C(=O)C1CC1 | 13 | -7 | · | · | 1
CCC(=O)N1[C@@H]2c3ccc(C4=CCCC4)c(=O)n3C[C@H]1[C@H](CO)[C@H]2C(=O)N[C@@H](C)c1ccccc1 | 10 | -16 | -1 | · | 3
C[C@@H]1CN([C@@H](C)CO)C(=O)c2cc(NS(=O)(=O)c3ccc(F)cc3)ccc2O[C@@H](C)CCCCO[C@H]1CN(C)S(=O)(=O)c1cn(C)cn1 | -10 | -4 | 0 | · | 0
Cn1c(=O)c2sccc2n2c(CCCC(=O)N3CCN(c4ccccn4)CC3)nnc12 | -5 | -42 | 111* | -10 | 2
Cc1nnc(N2CCCC(C(=O)NCc3ccccc3F)C2)c2nn(-c3ccccc3)c(C)c12 (stereo unspecified) | -1 | -83 | -2 | -4 | -4
CC=Cc1ccc2n(c1=O)C[C@H]1[C@H](CO)[C@@H](C(=O)N3CCN(C)CC3)N(Cc3ccccc3F)[C@@H]21 (mixture of isomers) | 22 | 3 | 6 | · | 0
CC(=O)N1CCCCN2[C@H](CO)[C@H](c3ccc(C#Cc4ccccc4F)cc3)[C@@H]2C1 | 9 | -10 | 97* | · | -2
Cc1ccc(NC(=O)c2ccc(S(=O)(=O)NCc3ccco3)cc2)nc1 | -3 | -3 | -4 | 15 | 1
Cc1cccc(-c2oc3ccc(-c4ccc5c(c4)OCO5)cc3c2-c2ccc(OC3CCCCO3)cc2)c1 (stereo unspecified) | -8 | -13 | 107* | 3 | -1
COc1ccc2c3c(n(C)c2c1)[C@H](CO)N(C(=O)c1ccccc1)CC31CN(CC2CC2)C1 | · | · | · | · | 7
C[C@H](CO)N1C[C@H](C)[C@@H](CN(C)C(=O)Nc2ccc(F)cc2)Oc2ccc(NC(=O)Cc3cn(C)c4ccccc34)cc2CC1=O | · | -5 | -9 | · | 4
COc1cccc2cc(-c3cc(=O)oc4ccc(OCC(C)=O)cc34)oc12 | 0 | -11 | -1 | -9 | -1
NC(N)=Nc1nc(-c2ccccc2)c2cc(F)ccc2n1 | 56* | 42 | 19 | -37 | 13
CC(C)C#Cc1ccc([C@@H]2[C@H](C#N)N(C(=O)c3cccc(F)c3)[C@H]2CO)cc1 | -2 | -29 | 46 | · | 1
CN(C)C(=O)[C@H]1[C@H](CO)[C@H]2Cn3c(ccc(C4=CCCCC4)c3=O)[C@@H]1N2C | 5 | 63* | -4 | · | 2
C(=N\Nc1nc2ccccc2[nH]1)/C1CCCCC1 | · | -4 | 0 | -11 | 26*
COc1ccc(CN(C)C[C@H]2Oc3ccc(NC(=O)Nc4ccccc4)cc3C(=O)N([C@@H](C)CO)C[C@@H]2C)cc1 | 5 | 13 | 5 | · | -8
SMILES | RAD54 inh | RAD52 inh | S100A4 MyoIIA | dFosB act | AF4-AF9 inh
Cc1c(CCOC(=O)c2ccc([N+](=O)[O-])cc2)sc[n+]1CC(=O)c1ccccc1 | · | 19 | 52 | -1 | 3
COc1ccc(S(=O)(=O)N(C)C[C@H]2Oc3ccc(NC(=O)Nc4ccc(F)cc4)cc3C(=O)N([C@@H](C)CO)C[C@@H]2C)cc1 | -6 | 24 | -3 | · | 0
O=C(Nc1ccc(N2CCCC2)cc1)c1cc(Cl)ccc1Cl | -6 | -5 | 3 | 135* | 7
COc1ccc2c3c(n(C)c2c1)[C@@H](CO)N(Cc1ccccc1F)CC31CCN(CC2CC2)CC1 | · | 26 | 2 | · | 33*
O=C(/C=C/c1ccc(Cl)c([N+](=O)[O-])c1)Nc1ccc(N2CCCC2)cc1 | · | -14 | -3 | 28* | 1
COc1cccc(Cn2nc3c4cc(F)ccc4n(Cc4ccc(F)cc4)cc-3c2=O)c1 | -2 | -11 | -4 | -6 | 1
CC(=O)N1CCN(C(=O)c2cccc(S(=O)(=O)N3CCN(c4ccccc4)CC3)c2)CC1 | -3 | -8 | -5 | -2 | -1
CC1=CC(=C(C#N)C#N)C=C(C)N1CCN1CCN(C(=O)Nc2cccc(Cl)c2)CC1 | · | -29 | 2 | 30* | -1
Cc1ccc(-c2ccc(C3[C@H]4CNC[C@@H]3N4C(=O)Nc3ccccc3Cl)cc2)cc1 (stereo partly specified) | · | 53*! | 1 | · | 8
O=c1ccn([C@@H]2O[C@H](CNCc3c(OCc4ccccc4F)ccc4ccccc34)[C@@H](O)[C@H]2O)c(=O)[nH]1 | 18 | 8 | -3 | · | 3
Cc1cc(N/N=C/c2ccc3c(c2)OCO3)nc2ccccc12 | · | -10 | -1 | 61* | 17
O=C(NC1CCCC1)[C@@H]1[C@@H](CO)[C@@H]2Cn3c(cccc3=O)[C@@H]2N1CC1CCOCC1 | · | -10 | 2 | · | -2
O=C(c1ccccc1)N1CC2(C1)[C@H](c1ccccc1)[C@@H](CO)N2Cc1ccccn1 | · | -20 | 107* | · | -4
CC=Cc1ccc2n(c1=O)C[C@H]1[C@H](CO)[C@@H](C(=O)N(C)C)N(Cc3cccc(F)c3)[C@@H]21 (mixture of isomers) | 7 | -6 | 5 | · | -1
CC(=O)CN1C(=O)NC(c2ccccc2)(c2ccccc2)C1=O | 7 | -2 | -4 | -4 | -1
C(=N\Nc1nc2ccccc2[nH]1)/c1ccccc1 | 3 | 1 | -2 | -1 | 7
COc1ccc(Cn2c(SCc3cc(C)ccc3C)nc3cc(OC)c(OC)cc3c2=N)cc1 | -5 | · | · | 40* | ·
CCOc1ccc(NC(=O)CSc2ncc(-c3ccc(F)cc3)n2Cc2ccco2)cc1 | · | -15 | -2 | -17 | 39*
